According to ChEMBL document CHEMBL1146492, “Cytotoxic constituents of the twigs and leaves of Aglaia rubiginosa” (J Nat Prod, 2004):

What was measured:
[1] = Cytotoxicity against human telomerase reverse transcriptase expressing human RPE1 cells; format: functional, TERT-RPE1; conditions: for EC50: Homo sapiens, RPE-1, read-out: ED50 (the source's name)
Col2 = assay: Cytotoxicity against human Col2 cells; format: functional, cell-based
How it was run: (§1)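 Cytotoxicity was tested on a panel of human cancer cell lines following established protocols, with ED50 as the read-out. Extracts, fractions and isolates from twigs and leaves were run the same way.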

[2] = Cytotoxicity against HUVEC; format: cell-based; conditions: human, HUVEC cells; read-out: ED50 (the source's name)
LNCaP = assay: Cytotoxicity against human LNCAP cells; format: functional; conditions: for EC50: Homo sapiens, LNCaP, read-out: ED50 (the source's name); how it was run: as §1
KB = assay: Cytotoxicity against human KB cells; format: functional; conditions: for EC50: Homo sapiens, KB, read-out: ED50 (the source's name); how it was run: as §1
Lu1 = assay: Cytotoxicity against human Lu1 cells; format: functional; conditions: for EC50: Homo sapiens, Lu1, read-out: ED50 (the source's name); how it was run: as §1
[3] = read-out: ED50 (the source's name)

Row | Compound | ED50 [1] | EC50 (Col2; read-out: EC50) | CC50 [2] | ED50 (LNCaP) | ED50 (KB) | ED50 (Lu1) | EC50 [1] | EC50 (Col2; [3]) | EC50 (LNCaP) | EC50 (KB) | EC50 (Lu1)
1 | CC(C)=CC[C@@H](O)[C@@H](C)[C@H]1CC[C@H]2C3=CCC4[C@@H](O)[C@@H](O)CC[C@]4(C)[C@H]3CC[C@]12C (stereo partly drawn) | > 1 µM | > 1000 nM | > 1000 nM | > 1 µM | > 1 µM | > 1 µM | – | – | – | – | –
2 | COc1ccc([C@@]23Oc4cc(OC)cc(OC)c4[C@]2(O)[C@H](OC(C)=O)C[C@H]3c2ccccc2)cc1 | – | – | 231 nM | – | – | – | 210 nM | 189 nM | 273 nM | 147 nM | 210 nM
3 | C=C(C)[C@@H]1CC[C@]2(C)[C@H](CC[C@@H]3[C@@H]([C@@](C)(O)C/C=C/C(C)(C)O)CC[C@]32C)[C@@]1(C)CCC(=O)O | > 1 µM | > 1000 nM | > 1000 nM | > 1 µM | > 1 µM | > 1 µM | – | – | – | – | –
4 | C=C(C)[C@@H]1CC[C@]2(C)[C@H](CC[C@@H]3[C@@H]([C@@](C)(O)C/C=C/C(C)(C)O)CC[C@]32C)[C@@]1(C)CCC(=O)OC | > 1 µM | > 1000 nM | > 1000 nM | > 1 µM | > 1 µM | > 1 µM | – | – | – | – | –
5 | COc1ccc(-c2oc3cc(OC)cc(O)c3c(=O)c2OC)cc1 | > 1 µM | > 1000 nM | > 1000 nM | > 1 µM | > 1 µM | > 1 µM | – | – | – | – | –
6 | COC(=O)[C@H]1[C@@H](O)[C@@]2(O)c3c(OC)cc(OC)cc3O[C@@]2(c2ccc(OC)cc2)[C@@H]1c1ccccc1 [AGLAFOLIN] | – | – | 203 nM | – | – | – | 183 nM | 243 nM | 325 nM | 142 nM | 163 nM
7 | CC(C)(O)[C@@H]1CC[C@@](C)([C@H]2CC[C@]3(C)[C@@H]2CC[C@@H]2[C@@]4(C)CCC(=O)C(C)(C)[C@@H]4CC[C@]23C)O1 [CABRALEONE] | > 1 µM | > 1000 nM | > 1000 nM | > 1 µM | > 1 µM | > 1 µM | – | – | – | – | –
8 | CC[C@@]1(O)C(=O)OCc2c1cc1n(c2=O)Cc2cc3ccccc3nc2-1 [CAMPTOTHECIN] | – | – | 258 nM | – | – | – | 230 nM | 57 nM | 28 nM | 22 nM | 29 nM
9 | O=C1C[C@@H](c2ccc(O)c(O)c2)Oc2cc(O)cc(O)c21 [ERIODICTYOL] | > 1 µM | > 1000 nM | > 1000 nM | > 1 µM | > 1 µM | > 1 µM | – | – | – | – | –
10 | O=C1C[C@@H](c2ccc(O)cc2)Oc2cc(O)cc(O)c21 [NARINGENIN] | > 1 µM | > 1000 nM | > 1000 nM | > 1 µM | > 1 µM | > 1 µM | – | – | – | – | –
11 | CC(=O)O[C@H]1C(=O)[C@@]2(C)[C@H]([C@H](OC(=O)c3ccccc3)[C@]3(O)C[C@H](OC(=O)[C@H](O)[C@@H](NC(=O)c4ccccc4)c4ccccc4)C(C)=C1C3(C)C)[C@]1(OC(C)=O)CO[C@@H]1C[C@@H]2O [PACLITAXEL] | – | – | 105 nM | – | – | – | 23 nM | 46 nM | 5 nM | 0.4 nM | 2 nM
12 | COc1ccc([C@@]23Oc4cc(OC)cc(OC)c4[C@]2(O)[C@H](O)[C@H](C(=O)O)[C@H]3c2ccccc2)cc1 [ROCAGLOIC ACID] | – | – | 209 nM | – | – | – | 209 nM | 209 nM | 104 nM | 204 nM | 63 nM
13 | C=C(C)[C@@H]1CC[C@]2(C)[C@H](CC[C@@H]3[C@@H]([C@]4(C)CC[C@H](C(C)(C)O)O4)CC[C@]32C)[C@@]1(C)CCC(=O)O [SHOREIC ACID] | > 1 µM | > 1000 nM | > 1000 nM | > 1 µM | > 1 µM | > 1 µM | – | – | – | – | –
